Source: PubChem BioAssay
HSF-1 act: HSF-1 activators, primary screen, NIH3T3-HGL cells, MG132 stress, luminescence, single point; AID 504408, 2011; NIH3T3-HGL HSF-1 luciferase reporter, 8 h; 100% = twice DMSO control signal; 300,000 tested, 1.7% active; activation, % at 9 µM;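 active = mean replicate activation of at least 50% with a set share of replicates each reaching 50%; inconclusive = only one of those two conditions met; inactive = mean below 50% and too few replicates reaching it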
core dimer inh: inhibitors of HCV core protein dimerization, primary screen, biochemical, TR-FRET, high-throughput; TR-FRET GST/Flag-core106 dimerization, 1536-well; inhibition, % at 5 µM; 300,000 tested, 0.33% active;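 active = inhibition above the mean of all tested compounds plus 3 SD, set per screening campaign, cut at about 45% in these data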
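Test system: GST/Flag-tagged HCV core106 proteins; Medium: KF-containing HEPES buffer, pH 7.45, DTT, CHAPS, BSA; Times: compound-protein-antibody incubation 4 h at 22.5 °C; Detection: TR-FRET 671 and 617 nm emission; Benchmarks: wells lacking GST-core106 and wells with excess unlabelled core106.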
HSF1 inh: HSF1 inhibitors in luciferase reporter cells, primary screen, cell-based, NIH3T3, luminescence. 300,000 tested, 0.77% active. activity change, negative = inhibition, % at 7.5 µM (by protocol). NIH3T3-HGL HSE-luciferase, MG132-induced, luminescence 8 h; hits give low values;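 active = more than half of replicate wells show activity change below -50%, luminescence cut by over half; inconclusive = some wells, but at most half, below -50%; inactive = no replicate well below -50%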;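 note: luciferase reports HSF-1 transcriptional activity via heat shock element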
AI-2 QS mod: Vibrio harveyi AI-2 quorum sensing modulators, primary screen, JMH597 strain, luminescence/OD600 ratio; Vibrio harveyi JMH597 AI-2 luminescence/OD600 ratio, 9 h; hits give low values; strain lacks LuxN and CqsS sensors; 0 = neutral-control median; activity change, % at 7.5 µM; 300,000 tested, 0.4% active; AID 2094, 2009; in the data active = activity change below about -75%, passing the limit was not always enough; inconclusive = no clear call, values can overlap the other calls;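 note: luminescence divided by OD600 gain over 9 h not by final OD600 alone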
ALR inh: inhibitors of human ALR sulfhydryl oxidase, primary screen, biochemical, H2O2 detection, HRP-luminol luminescence, single point; purified ALR, DTT oxidation; inhibition, % (no concentration beside the values); 290,000 tested, 3.8% active; AID 485317, 2010;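 active = mean replicate inhibition above about 79%, with every replicate also reaching it, limit read from the data; inconclusive = only one of the two criteria met; inactive = mean below limit and not every replicate reaching it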
Target sequence (P55789 whole entry, looked up): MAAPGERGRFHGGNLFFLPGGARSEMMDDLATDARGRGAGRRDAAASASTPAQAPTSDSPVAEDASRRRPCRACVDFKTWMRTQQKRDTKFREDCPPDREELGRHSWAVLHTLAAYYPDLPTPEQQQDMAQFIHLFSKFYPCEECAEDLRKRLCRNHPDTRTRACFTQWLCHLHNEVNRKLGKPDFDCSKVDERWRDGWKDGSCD
PHOSPHO1 inh: PubChem AID 1565. Phosphoethanolamine/phosphocholine phosphatase (Homo sapiens), Q8TCT1. recombinant PHOSPHO1, absorbance phosphatase assay. inhibition, % at 13.3 µM. 290,000 tested, 1.1% active; in the data active = inhibition above about 60%
Target sequence (Q8TCT1 whole entry, looked up): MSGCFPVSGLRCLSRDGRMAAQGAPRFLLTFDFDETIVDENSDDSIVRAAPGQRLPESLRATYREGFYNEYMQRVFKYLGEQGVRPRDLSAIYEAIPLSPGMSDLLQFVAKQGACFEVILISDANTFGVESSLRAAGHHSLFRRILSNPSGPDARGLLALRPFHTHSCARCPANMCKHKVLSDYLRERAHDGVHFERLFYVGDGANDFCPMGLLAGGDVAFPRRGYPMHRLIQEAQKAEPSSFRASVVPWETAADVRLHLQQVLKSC
Large screens that a line does not name were inactive. Shown are actives, neighbours in structure and some others; about 6.8% of the full set was active somewhere.

CC1=C([N+](=O)[O-])C(c2ccccc2)C2=C(N1)c1ccccc1C2=O (configuration not stated)	HSF-1 act 57
O=C(COc1ccccc1)NS(=O)(=O)c1ccccc1	none (no result: AI-2 QS mod)
COc1ccc(C(=O)OCC(=O)Nc2ncc([N+](=O)[O-])s2)cc1OC	none (no result: HSF-1 act, core dimer inh, HSF1 inh, AI-2 QS mod, PHOSPHO1 inh)
CCOC(=O)Cn1c(=O)oc2cc(S(=O)(=O)Nc3cc(OCC)ccc3OCC)ccc21	none (no result: HSF-1 act, HSF1 inh, AI-2 QS mod, ALR inh)
FC(F)(F)c1cccc(NC(=S)NCc2ccccn2)c1	HSF-1 act 57
O=C(NC(=S)NNC(=O)c1ccccc1[N+](=O)[O-])c1ccccc1	ALR inh 96
COc1ccc(OCC(=O)Nc2ccc3c(c2)nc(CCn2ccccc2=O)n3C)cc1	HSF-1 act 52
CCOC(=O)c1c(NC(=O)CSc2nnc(C)c(=O)[nH]2)sc(C)c1C	none
N#CCc1nn(-c2ccc(F)cc2)c(N)c1C#N	none
COc1ccc2oc(C)c(C(=O)NN)c2c1	ALR inh 85.3
Cc1ccc(-n2cc(CNCC3CC(=O)N(C4CC4)C3)c(-c3cccc(C)c3)n2)cc1 (configuration not stated)	none
Cc1ccc(NC(=O)Nc2cccs2)nc1	ALR inh 98
Clc1ccc(OCc2nc3ccccc3[nH]2)cc1	HSF-1 act 77
O=C(NC1CCN(C(=O)N2c3ccccc3Sc3ccccc32)CC1)c1ccccc1Cl	none
O=C(c1cccs1)N1CCN(c2ccc(F)cc2)CC1	none (no result: ALR inh)
CCOc1cccc(NC(=O)CSc2sc3c(O)cc(=O)[nH]c3c2C#N)c1	ALR inh 99
O=C1CCc2cc(S(=O)(=O)NCCC(=O)NC3CCCCC3)ccc2N1	none
CC1C(=O)NN=C1C(=O)N/N=C/c1cccs1 (configuration not stated)	none
COCCN(C(=O)c1cc(OC)c(OC)c(OC)c1)c1c(N)n(Cc2ccccc2)c(=O)[nH]c1=O	none
CCN(CC(=O)Nc1ccc2c(c1)OCCO2)C(=O)/C=C/c1cccc(OC)c1OC	none (no result: PHOSPHO1 inh)
S=C(NCc1ccccn1)Nc1cccc(Cl)c1	HSF-1 act 60
Clc1ccc(Cn2c(/C=C/c3ccco3)nc3ccccc32)cc1	core dimer inh 58
Cc1ccc(C(=O)N2CCN(C)CC2)cc1S(=O)(=O)N1CCCCCC1	none
OC/C(Br)=C(\Br)CO	none (no result: HSF-1 act, core dimer inh, HSF1 inh, AI-2 QS mod, PHOSPHO1 inh)
CCOc1ncccc1C(=O)OCC(=O)Nc1cc(C(C)(C)C)ccc1OC	none (no result: HSF-1 act, core dimer inh, HSF1 inh, AI-2 QS mod, PHOSPHO1 inh)
CC(CCC(=O)O)C1CCC2C3CCC4C[C@H](O)CCC4(C)C3CC(=O)C12C (some centres not stated)	none
CCOC(=O)CN1C=C(c2ccc3ccccc3n2)C(C[N+](=O)[O-])c2ccccc21 (configuration not stated)	HSF-1 act 93.8
CC(=O)Oc1ccc(C(=O)OCC(=O)c2c(N)n(C)c(=O)n(C)c2=O)cc1OC(C)=O	ALR inh 99
CSc1nc(-c2ccco2)cc(-c2ccccc2)c1C#N	none
Cc1cccn2c(=O)c3cc(C#N)c(=NC(=O)c4ccncc4)n(CCCOC(C)C)c3nc12	PHOSPHO1 inh 96
COc1cc(/C=N/NC(=O)CSc2n[nH]c(=O)[nH]c2=O)cc(OC)c1O	ALR inh 98
CC(=O)c1ccc(OCc2cc([N+](=O)[O-])cc3c2OCOC3)cc1	none
CCc1cc2c(SCC(=O)N(CC)c3c(N)n(Cc4ccccc4)c(=O)[nH]c3=O)ncnc2s1	PHOSPHO1 inh 68
N#C/C(=C\c1ccc[nH]1)C(=O)Nc1ccccc1F	none (no result: HSF-1 act, core dimer inh, HSF1 inh)
Cc1ccc(NC2CCCN(C(=O)C3CCCCC3)C2)cc1C (configuration not stated)	ALR inh 99
COc1ccccc1C(CNC(=O)C1CC(=O)N(Cc2ccccc2)C1)N1CCCC1 (configuration not stated)	none (no result: HSF-1 act, core dimer inh, HSF1 inh, AI-2 QS mod, PHOSPHO1 inh)
Cc1ccc(C2(c3ccc(C)cc3)CC2C(=O)NC(C)C)cc1 (configuration not stated)	none (no result: core dimer inh)
Cc1nnc2ccc(-c3ccc(NS(C)(=O)=O)cc3)nn12	none
Cc1ccc(NC2CCCN(C(=O)CN3C(=O)CSC3=O)C2)cc1C (configuration not stated)	ALR inh 99
Cc1ccc(-n2c(-c3nn(C)c(C)c3Cl)n[nH]c2=S)cc1	ALR inh 86, PHOSPHO1 inh 95
COc1cc(C2Nc3ccccc3C(=O)N2c2ccccc2)ccc1O (configuration not stated)	none (no result: ALR inh)
Cc1ccc2[nH]c(C(=O)N3CCN(c4cccc(Cl)c4)CC3)cc2c1	none
O=C(/C=C/Nc1ccccc1F)c1cccs1	HSF-1 act inconclusive (no result: ALR inh)
COc1ccccc1NC(=S)NNC(=O)c1nn(C)cc1Cl	PHOSPHO1 inh 72
CN(c1nc2ccccc2[nH]c1=O)C1CCCCC1	none (no result: ALR inh)
O=c1[nH]ccc2c(O)cccc12	ALR inh 98.5 (no result: PHOSPHO1 inh)
CC(C)OCc1ccc(C(=O)N2CCN(CC(=O)N3CCCC3)CC2)cc1	none (no result: HSF-1 act, core dimer inh, HSF1 inh, AI-2 QS mod, PHOSPHO1 inh)
Clc1cc(Sc2ccc(Br)cc2)nnc1-c1ccccc1	none (no result: ALR inh)
Cn1c(SCC(=O)N=Nc2c(O)[nH]c3ccccc23)nc2ccccc21	none
COc1ccc(/C=N\NC(=O)c2ccccc2F)cc1COc1ccc(F)cc1F	none
Cc1cccc(NC(=O)c2onc3c2CCCC3)c1C	HSF-1 act 65
N#CC(=C1CCCC1)c1nc(-c2cc3ccccc3oc2=O)cs1	HSF-1 act 72
O=c1c2ccccc2oc2nc(-c3cccs3)n(CCc3ccccc3)c(=O)c12	none
Nc1ccc2nc3c(=O)n(CCc4ccccc4)c(=O)[nH]c3nc2c1	none
COc1ccc(NC(=O)CSc2nc3[nH]c(=O)cc(O)c3s2)c(OC)c1	none (no result: HSF-1 act, core dimer inh, HSF1 inh, AI-2 QS mod, PHOSPHO1 inh)
N/C(=N\OC(=O)Cc1ccc(-c2ccccc2)cc1)c1ccccn1	none
O=C(c1cc(COc2ccc(F)cc2Cl)on1)N1CCCCCC1	HSF-1 act 60
CCn1cc(S(=O)(=O)Nc2cc(C(=O)OC)ccc2C)cn1	none
CC/C(=N\O)c1ccc(O)c(OC)c1	ALR inh 99
O=C(CNCc1ccco1)Nc1ccc(N2CCCCCC2)cc1	HSF-1 act inconclusive, ALR inh 99
